MIC, Ratio and IC50 data for 5 compounds are collected here from ChEMBL document CHEMBL3621045, “Structural Insights Lead to a Negamycin Analogue with Improved Antimicrobial Activity against Gram-Negative Pathogens” (ACS Med Chem Lett, 2015).

SMILES strings stand for the structures. ≈ marks a conversion by molar mass, not a printed value. Some results are limits rather than exact numbers.

Assay [1] relates to Escherichia coli. Description: microbe, parasite or virus in culture. To be noted: ATCC 25922.
For assay [2], the system named is Klebsiella pneumoniae. Description: Antibacterial activity against Klebsiella pneumoniae ATCC 700603. In kind it is functional.
The test system of assay [3] is Pseudomonas aeruginosa. Put plainly: Ratio of MIC for Pseudomonas aeruginosa PAO1 to MIC for mexABCDXY-deficient Pseudomonas aeruginosa PAO1. In kind it is functional. An outline of the steps: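 MICs in μg/mL were determined for P. aeruginosa PAO1 and its isogenic efflux-pump knockout strain. Analogues were tested up to their highest soluble concentrations. The value is the parent-strain MIC divided by the knockout-strain MIC.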

The test system of assay [4] is Escherichia coli. Description: microbe, parasite or virus in culture. As to conditions: ATCC 25922. The source holds these as a separate data set.
Assay [5] relates to Acinetobacter baumannii. Description: Antibacterial activity against Acinetobacter baumannii ARC 3495. The class given is functional.
Assay [6] relates to Pseudomonas aeruginosa. Put plainly: Antibacterial activity against Pseudomonas aeruginosa PAO1. In kind it is functional.
In assay [7] the test system is Escherichia coli. Put plainly: Inhibition of transcription-translation process in Escherichia coli. In kind it is functional. To be noted: Escherichia coli.
Assay [8] deals with Pseudomonas aeruginosa. Description: Antibacterial activity against mexABCDXY-deficient Pseudomonas aeruginosa PAO1. In kind it is functional.

For the compound `CN(C)[C@@H]1C(O)=C(C(N)=O)C(=O)[C@@]2(O)C(O)=C3C(=O)c4c(O)cccc4[C@@](C)(O)[C@H]3C[C@@H]12` [TETRACYCLINE], the MIC in assay [1] was 1 µg/mL (≈ 2.25 µM); in assay [2], 16 µg/mL (≈ 36 µM); in assay [4] it was 0.5 µg/mL (≈ 1.13 µM); in assay [5], greater than 64 µg/mL; in assay [6], 32 µg/mL (≈ 72 µM); in assay [8] it was 0.25 µg/mL (≈ 0.563 µM). For the same compound, the Ratio in assay [3] was 128. The compound further registered an IC50 in assay [7] of 1.4 µM.
For the compound `COCCNC[C@H](O)C[C@@H](N)CC(=O)NN(C)CC(=O)O`, the MIC in assay [1] is greater than 256 µg/mL; in assay [2], 128 µg/mL (≈ 418 µM); in assay [4], 128 µg/mL (≈ 418 µM); in assay [5], 256 µg/mL (≈ 836 µM); in assay [6], greater than 256 µg/mL; in assay [8] it was greater than 256 µg/mL. Besides, the IC50 in assay [7] came to 5.3 µM.
Consider `CN(CC(=O)O)NC(=O)C[C@H](N)C[C@@H](O)CNCC1CCNC1` (stereo partly specified), for which the MIC was 256 µg/mL (≈ 772 µM) in assay [1]; 128 µg/mL (≈ 386 µM) in assay [2]; 256 µg/mL (≈ 772 µM) in assay [4]; 64 µg/mL (≈ 193 µM) in assay [5]; 256 µg/mL (≈ 772 µM) in assay [6]; 128 µg/mL (≈ 386 µM) in assay [8]. In assay [7], this compound returned an IC50 of 3.3 µM.
Regarding `CN(CC(=O)O)NC(=O)C[C@H](N)C[C@@H](O)CNCCCNC(=N)N`, the MIC is 512 µg/mL (≈ 1470 µM) in assay [1]; 128 µg/mL (≈ 368 µM) in assay [2]; 256 µg/mL (≈ 737 µM) in assay [4]; 64 µg/mL (≈ 184 µM) in assay [5]; 512 µg/mL (≈ 1470 µM) in assay [6]; 256 µg/mL (≈ 737 µM) in assay [8]. The compound also gave an IC50 in assay [7] of 1.7 µM.
With `CC(N)CCNC[C@H](O)C[C@@H](N)CC(=O)NN(C)CC(=O)O` (stereo partly specified), the MIC in assay [1] came out at 64 µg/mL (≈ 200 µM); in assay [2], 64 µg/mL (≈ 200 µM); in assay [4], 64 µg/mL (≈ 200 µM); in assay [5] it was 64 µg/mL (≈ 200 µM); in assay [6] it was 128 µg/mL (≈ 401 µM); in assay [8], 64 µg/mL (≈ 200 µM). The compound also showed an IC50 in assay [7] of 3.4 µM.

The IC50 is the point on the concentration scale where inhibition reaches its midpoint.
